Measurements taken from ChEMBL document CHEMBL3864135, “Synthesis and pharmacological evaluation of functionalized isoindolinones on GABA-activated chloride currents in rat cerebellum granule cells in culture” (Bioorg Med Chem Lett, 2016).

Tests used:
[1] = Solubility of the compound in water; format: physicochemical; conditions: buffer
[2] = Solubility of the compound in phosphate buffer at pH 3.2; format: physicochemical
[3] = Solubility of the compound in ethanol; format: physicochemical
[4] = Solubility of the compound in DMSO; format: physicochemical
[5] = target: T1, Gamma-aminobutyric acid receptor subunit alpha-1/beta-2/beta-3/gamma-2 (Rattus norvegicus) (UniProt P18508+P62813+P63079+P63138); assay: Inverse agonist activity at GABA alpha1beta2beta3gamma2 receptor Bzd binding site in Sprague-Dawley rat cerebellar granule cells assessed as decrease in GABA-activated chloride currents at 0.47 uM by whole-cell patch clamp technique relative to control
Method in brief: (§1)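 Whole-cell patch clamp on cultured rat cerebellar granule cells. Peak, rapidly desensitizing chloride current evoked by 10 μM GABA, recorded with and without test compound. Compounds applied at 1 μM, or at 0.47 μM where solubility limited. Change expressed as percent of the current with GABA alone (E %), mean ± SEM. Student's t-test against GABA alone.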

[6] = target: T1, Gamma-aminobutyric acid receptor subunit alpha-1/beta-2/beta-3/gamma-2 (Rattus norvegicus); assay: Agonist activity at GABA alpha1beta2beta3gamma2 receptor Bzd binding site in Sprague-Dawley rat cerebellar granule cells assessed as increase in GABA-activated chloride currents at 1 uM by whole-cell patch clamp technique relative to control; method in brief: as §1
[7] = Drug metabolism assessed as decarboxylated metabolite formation; format: ADME
[8] = target: T1, Gamma-aminobutyric acid receptor subunit alpha-1/beta-2/beta-3/gamma-2 (Rattus norvegicus); assay: Inverse agonist activity at GABA alpha1beta2beta3gamma2 receptor Bzd binding site in Sprague-Dawley rat cerebellar granule cells assessed as decrease in GABA-activated chloride currents at 1 uM by whole-cell patch clamp technique relative to control; method in brief: as §1

In the case of `Cl.O=C(CC1c2ccccc2C(=O)N1c1ccc([N+](=O)[O-])cn1)N1CCN(c2ccc(F)cc2)CC1` (stereo not given), the solubility [1] is reported as “Soluble”, the solubility [2] is reported as “Soluble” and the solubility [3] is reported as “Soluble”. The solubility [4] was “Soluble”.

In the case of `CN1CCN(C(=O)CC2c3ccccc3C(=O)N2c2ccc(N)cn2)CC1.Cl` (stereo not given), the solubility [1] is reported as “Soluble”, the solubility [2] is reported as “Soluble” and the Efficacy [5] is reported as 23%. The solubility [3] was “Soluble” and the solubility [4] was “Insoluble”.

With `Cc1ccc(N2C(=O)c3ccccc3C2CC(=O)N2CCN(C)CC2)nc1.Cl` (stereo not given) the Efficacy [6] was 21%, the solubility [1] was “Soluble” and the solubility [2] was “Soluble”. The solubility [3] was “Soluble” and the solubility [4] was “Soluble”.

For `CN1CCN(C(=O)CC2c3ccccc3C(=O)N2c2ccc(Cl)cn2)CC1.Cl` (stereo not given), the Efficacy [6] was 18%, the solubility [1] was “Soluble” and the solubility [2] was “Soluble”. The solubility [3] was “Soluble” and the solubility [4] was “Soluble”.

For `CN1CCN(C(=O)OC2c3nccnc3C(=O)N2c2ccc(Cl)cn2)CC1` (stereo not given) [ZOPICLONE], the Efficacy [6] was 58% and the Drug metabolism [7] was 50 %ID.

With `Cl.O=C(CC1c2ccccc2C(=O)N1c1ccc([N+](=O)[O-])cn1)N1CCN(c2ccccc2)CC1` (stereo not given) the solubility [1] was “Soluble”, the solubility [2] was “Soluble” and the solubility [3] was “Soluble”. For the same compound, the Efficacy [8] was 27% and the solubility [4] was “Soluble”.

For `CN1CCN(C(=O)CC2c3ccccc3C(=O)N2c2ccc([N+](=O)[O-])cn2)CC1.Cl` (stereo not given), the Efficacy [6] was 34%, the solubility [1] was “Soluble” and the solubility [2] was “Soluble”. The solubility [3] was “Soluble” and the solubility [4] was “Soluble”.

For `Cc1ccc(N2CCN(C(=O)CC3c4ccccc4C(=O)N3c3ccc([N+](=O)[O-])cn3)CC2)cc1.Cl` (stereo not given), the solubility [1] was “Soluble”, the solubility [2] was “Soluble” and the solubility [3] was “Soluble”. The solubility [4] was “Insoluble”.

With `CN1CCN(C(=O)CC2c3ccccc3C(=O)N2c2ccccn2)CC1.Cl` (stereo not given) the Efficacy [6] was 20%, the solubility [1] was “Soluble” and the solubility [2] was “Soluble”. The solubility [3] was “Soluble” and the solubility [4] was “Soluble”.

In the case of `CN1CCN(C(=O)CC2c3ccccc3C(=O)N2c2ccc(Br)cn2)CC1.Cl` (stereo not given), the Efficacy [6] is reported as 26%, the solubility [1] is reported as “Soluble” and the solubility [2] is reported as “Soluble”. The solubility [3] was “Soluble” and the solubility [4] was “Soluble”.

In the case of `COc1ccc(N2CCN(C(=O)CC3c4ccccc4C(=O)N3c3ccc([N+](=O)[O-])cn3)CC2)cc1.Cl` (stereo not given), the solubility [1] is reported as “Soluble”, the solubility [2] is reported as “Soluble” and the solubility [3] is reported as “Soluble”. The Efficacy [8] was 21% and the solubility [4] was “Soluble”.

In the case of `Cl.O=C(CC1c2ccccc2C(=O)N1c1ccc([N+](=O)[O-])cn1)N1CCN(c2ccc(Cl)cc2)CC1` (stereo not given), the solubility [1] is reported as “Soluble”, the solubility [2] is reported as “Soluble” and the solubility [3] is reported as “Soluble”. For the same compound, the Efficacy [8] was 36% and the solubility [4] was “Soluble”.
